ChEMBL document CHEMBL1121835, “Synthesis and anxiolytic activity of 6-(substituted-phenyl)-1,2,4-triazolo[4,3-b]pyridazines” (J Med Chem, 1981)
The source made the active and inactive calls. The calls are words filed in the database; no cut-off is given here.

What was measured:
[1] = molecular target: T1, GABA-A receptor; anion channel (Rattus norvegicus) (UniProt O09028+P15431+P18506+P18508+P19969+P20236+P23574+P23576+P28471+P28473+P30191+P62813+P63079+P63138+Q91ZM7+Q9ES14); assay: In vitro inhibition of [3H]diazepam binding towards Benzodiazepine receptor at 1 uM; format: protein-complex assay
[2] = molecular target: T1, GABA-A receptor; anion channel (Rattus norvegicus); assay: In vitro percent inhibition of [3H]diazepam binding to rat GABA-A benzodiazepine receptor at 1 uM; format: protein-complex assay
Rattus norvegicus [3] = assay: Compound was evaluated for anxiolytic activity for protection against pentylenetetrazole-induced convulsions; No activity at 50 mg/Kg; format: functional, organism-based
Method in brief: (§1)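 Rats in groups of 10, food-deprived 24 h, given 4–6 graded doses of compound orally (or ip where noted). PTZ at 23 mg/kg was injected iv into the caudal vein 60 min later. Protection meant no clonic seizure lasting at least 5 s. The number protected was counted and the ED50 estimated.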

[4] = molecular target: GABA-A receptor; anion channel; assay: In vitro for inhibition of [3H]diazepam towards Benzodiazepine receptor from rat; format: protein-complex assay
Method in brief: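 Rat frontal cortex homogenized in ice-cold 0.32 M sucrose; crude P2 synaptosomal fraction resuspended in 50 mM Tris-HCl pH 7.4. IC50 read graphically from % inhibition vs log concentration plots.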

Rattus norvegicus [5] = assay: In vivo protection against pentylenetetrazole-induced convulsions in the rat.; format: functional; method in brief: as §1
Rattus norvegicus [6] = species: Rattus norvegicus; assay: Anxiolytic activity for protection against pentylenetetrazole-induced convulsions.; format: functional, organism-based; method in brief: as §1
Rattus norvegicus [7] = species: Rattus norvegicus; assay: Anxiolytic activity for protection against pentylenetetrazole-induced convulsions in experiment 1; format: functional; method in brief: as §1
Rattus norvegicus [8] = assay: Hypotensive activity in saline-loaded spontaneously hypertensive rats following 100 mg/kg p.o. administration.; format: functional; parameters: unit not given beside the values; settings: route oral
Method in brief: (§2)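 Male Okamoto SH rats, about 300 g, gavaged with compound suspended in 2% boiled starch, with 0.9% NaCl loading at 25 mL/kg, at 0 h. An identical dose without saline followed at 24 h. Mean arterial pressure was taken by iliac artery puncture under local lidocaine at 28 h. Values are from one to three rats.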

Rattus norvegicus [9] = species: Rattus norvegicus; assay: Anxiolytic activity for protection against pentylenetetrazole-induced convulsions in experiment 2; format: functional; method in brief: as §1
Rattus norvegicus [10] = species: Rattus norvegicus; assay: Average reduction in blood pressure over control (4 rats) at 2 hr in spontaneous hypertensive rats; format: functional
Method in brief: (§3)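 Conscious cannulated male Okamoto SH rats, 300–350 g, dosed po with vehicle (2% boiled starch) or compound at 1, 5, 10 and 25 mg/kg. A second po dose was given 20 h later, and pressure was recorded continuously for 4 h. The value is the mean reduction against controls at 2 and 4 h, n = 4.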

Rattus norvegicus [11] = species: Rattus norvegicus; assay: Average reduction in blood pressure over control (4 rats) at 4 hr in spontaneous hypertensive rats; format: functional; method in brief: as §3
Rattus norvegicus [12] = assay: Hypotensive activity evaluated as mean arterial blood pressure (MABP) in saline-loaded spontaneously hypertensive rats dosed (per oral) at 25 mg/kg; format: functional; method in brief: as §2
Rattus norvegicus [13] = assay: Compound was evaluated for anxiolytic activity for protection against pentylenetetrazole-induced convulsions; no activity at 50 mg/kg; format: functional, organism-based; parameters: dose 50 mg/kg; method in brief: as §1
[14] = Rattus norvegicus, read-out: ED50

SMILES	inhibition [1] [%]	ED50 (Rattus norvegicus [5]) [mg/kg]	MABP (Rattus norvegicus [8])	further results
ClCc1nnc2ccc(-c3ccccc3)nn12	45			inhibition [2]: 47%; ED50 (Rattus norvegicus [3]): inactive
Clc1cccc(-c2ccc3nncn3n2)c1	30	8.2		IC50 [4]: 2250 nM
COc1ccc(-c2ccc3nnc(C)n3n2)cc1				ED50 (Rattus norvegicus [6]): inactive
CCCC(C)(COC(N)=O)COC(N)=O	1.8			
Cc1nnc2ccc(-c3ccc(F)cc3)nn12	65			IC50 [4]: 589 nM; inhibition [2]: 64%; ED50 (Rattus norvegicus [7]): 2 mg/kg; ED50 (Rattus norvegicus [7]; [14]): 3.4 mg/kg
c1ccc(Cc2nnc3ccc(-c4ccccc4)nn23)cc1				ED50 (Rattus norvegicus [6]): inactive
O=[N+]([O-])c1cccc(-c2ccc3nncn3n2)c1		22		
Cc1cc2nncn2nc1-c1cccc(F)c1			142	ED50 (Rattus norvegicus [6]): inactive
Cc1cccc(-c2ccc3nnc(C)n3n2)c1	68	~50		
Cc1nnc2ccc(-c3ccc(Cl)cc3)nn12	28			ED50 (Rattus norvegicus [7]; [14]): 9.9 mg/kg; ED50 (Rattus norvegicus [9]): 10 mg/kg
Clc1ccc(-c2ccc3nncn3n2)cc1	< 10		110	BP (Rattus norvegicus [10]): -15 mmHg; BP (Rattus norvegicus [11]): -17 mmHg; ED50 (Rattus norvegicus [7]; [14]): 5.3 mg/kg; ED50 (Rattus norvegicus [9]): 9.8 mg/kg; MABP (Rattus norvegicus [12]): 136
Cc1cc(-c2cccc(C(F)(F)F)c2)nn2cnnc12	< 10		102	EC50 (Rattus norvegicus [13]): Not Active
CCc1nnc2ccc(-c3cccc(C(F)(F)F)c3)nn12	73	24		IC50 [4]: 280 nM
Fc1ccc(-c2ccc3nncn3n2)cc1	16		88	BP (Rattus norvegicus [10]): -26 mmHg; BP (Rattus norvegicus [11]): -31 mmHg; ED50 (Rattus norvegicus [7]; [14]): 5 mg/kg; ED50 (Rattus norvegicus [9]): 2.2 mg/kg; MABP (Rattus norvegicus [12]): 123
Cl.NNc1nncc2ccccc12 [HYDRALAZINE HYDROCHLORIDE]				MABP (Rattus norvegicus [12]): 82
Cc1nnc2ccc(-c3ccc(Cl)c(Cl)c3)nn12				ED50 (Rattus norvegicus [6]): inactive
COCc1nnc2ccc(-c3cccc(C(F)(F)F)c3)nn12	23	6.4		
Fc1cccc(-c2ccc3nncn3n2)c1		5.5		
CNC1=Nc2ccc(Cl)cc2C(c2ccccc2)=[N+]([O-])C1 [CHLORDIAZEPOXIDE]	75	1.7		IC50 [4]: 248 nM

SMILES	inhibition [1] [%]	ED50 (Rattus norvegicus [5]) [mg/kg]	MABP (Rattus norvegicus [8])	further results
Cc1cc2nncn2nc1-c1ccc(F)cc1			105	ED50 (Rattus norvegicus [6]): inactive
FC(F)(F)c1cccc(-c2ccc3nnc(C(F)(F)F)n3n2)c1	60			ED50 (Rattus norvegicus [6]): inactive
Cc1nnc2ccc(-c3cccc(F)c3)nn12	47	3.1		IC50 [4]: 1200 nM; inhibition [2]: 43%
Nc1cccc(-c2ccc3nncn3n2)c1	32			ED50 (Rattus norvegicus [7]; [14]): 15 mg/kg; ED50 (Rattus norvegicus [9]): 16.6 mg/kg
Cc1nnc2ccc(-c3cccc(N)c3)nn12	60	12		IC50 [4]: 510 nM; inhibition [2]: 58%
CCCc1nnc2ccc(-c3ccccc3)nn12	38		110	MABP (Rattus norvegicus [12]): 145
FC(F)(F)c1cccc(-c2ccc3nnc(CCl)n3n2)c1	67			IC50 [4]: 391 nM; ED50 (Rattus norvegicus [3]): inactive
CCc1nnc2ccc(-c3ccc(Cl)cc3)nn12			141	ED50 (Rattus norvegicus [6]): inactive
Clc1ccccc1-c1ccc2nncn2n1		18	127	
Cc1cc2nncn2nc1-c1cccc(C#N)c1		34	88	MABP (Rattus norvegicus [12]): 135
Cc1nnc2ccc(-c3cccc([N+](=O)[O-])c3)nn12	53	11.6		
CN1C(=O)CN=C(c2ccccc2)c2cc(Cl)ccc21 [DIAZEPAM]		1.8		
Cc1cccc(-c2ccc3nncn3n2)c1		~50		
Cc1cccc(-c2ccc3nnc(C(F)(F)F)n3n2)c1				ED50 (Rattus norvegicus [3]): inactive
COc1cccc(-c2ccc3nnc(C)n3n2)c1	74			IC50 [4]: 309 nM
Cc1cc2nnc(C)n2nc1-c1cccc(F)c1	< 10			ED50 (Rattus norvegicus [6]): inactive
FC(F)(F)c1nnc2ccc(-c3ccccc3)nn12				ED50 (Rattus norvegicus [7]; [14]): 15 mg/kg; ED50 (Rattus norvegicus [9]): 18 mg/kg
c1ccc(-c2ccc3nnc(-c4ccccc4)n3n2)cc1	74			ED50 (Rattus norvegicus [6]): inactive
Cc1cc2nncn2nc1-c1cccc(C(F)(F)F)c1	21	12.9		

SMILES	inhibition [1] [%]	ED50 (Rattus norvegicus [5]) [mg/kg]	MABP (Rattus norvegicus [8])	further results
Cc1nnc2ccc(-c3cccc(Cl)c3)nn12	60			IC50 [4]: 709 nM; inhibition [2]: 61%; ED50 (Rattus norvegicus [7]; [14]): 8 mg/kg; ED50 (Rattus norvegicus [9]): 4.8 mg/kg
Fc1ccccc1-c1ccc2nncn2n1	16	17	112	
Clc1ccc(-c2ccc3nncn3n2)cc1Cl				ED50 (Rattus norvegicus [6]): inactive
CCCc1nnc2ccc(-c3cccc(C(F)(F)F)c3)nn12			112	ED50 (Rattus norvegicus [6]): inactive; MABP (Rattus norvegicus [12]): 165
CCc1nnc2ccc(-c3ccc(C(F)(F)F)cc3)nn12		~50	129	MABP (Rattus norvegicus [12]): 157
c1ccc(-c2ccc3nncn3n2)cc1	23			ED50 (Rattus norvegicus [7]; [14]): 9 mg/kg; ED50 (Rattus norvegicus [9]): 4.8 mg/kg
Cc1cc2nnc(C)n2nc1-c1cccc(C(F)(F)F)c1	26	13.8	129	
CC(=O)Nc1cccc(-c2ccc3nnc(C)n3n2)c1	56			IC50 [4]: 633 nM; EC50 (Rattus norvegicus [13]): Not Active
Cl.Clc1cccc(Cl)c1NC1=NCCN1 [CLONIDINE HYDROCHLORIDE]			102	
Cc1cc(-c2cccc(C(F)(F)F)c2)nn2c(C)nnc12	< 10			ED50 (Rattus norvegicus [3]): inactive
COCc1nnc2ccc(-c3ccccc3)nn12	< 10			ED50 (Rattus norvegicus [7]; [14]): 9.5 mg/kg; ED50 (Rattus norvegicus [9]): 6.4 mg/kg
Cc1cc2nnc(C)n2nc1-c1ccc(F)cc1	< 10			ED50 (Rattus norvegicus [6]): inactive
Cc1nnc2ccc(-c3ccccc3Cl)nn12	< 10	14	123	
Cc1cc(-c2ccc(F)cc2)nn2c(C)nnc12	< 10		126	ED50 (Rattus norvegicus [6]): inactive
FC(F)(F)c1ccc(-c2ccc3nncn3n2)cc1	21	5.8	85	BP (Rattus norvegicus [10]): -15 mmHg; BP (Rattus norvegicus [11]): -12 mmHg; MABP (Rattus norvegicus [12]): 136
Clc1ccc(-c2ccc3nnc(-c4ccccc4)n3n2)cc1				ED50 (Rattus norvegicus [6]): inactive
Cc1nnc2ccc(-c3ccccc3F)nn12	37	10.4		IC50 [4]: 7450 nM
Cc1nnc2ccc(-c3ccccc3)nn12	55			IC50 [4]: 633 nM; ED50 (Rattus norvegicus [7]; [14]): 2.3 mg/kg; ED50 (Rattus norvegicus [9]): 2.9 mg/kg
